Data on three molecules can be found in paper PMC2978626 (The Journal of Biological Chemistry, 2010).

In experiment [1] the target is ^8F1^9F1 (module pair of fibronectin, Fn precursor residues 516–608) (Homo sapiens, UniProt P02751). In words: ITC, binding to ^8F1^9F1. Particulars: 10 mM NaH2PO4/K2HPO4, pH 7.4, 25 °C, FnZ peptide 2.97 mM, Fn domain 0.24 mM. The essentials:
(§1)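 Cell held GBD (proteolytic Fn fragment, dialysed into buffer) or ⁸F1⁹F1 (Pichia-expressed, Endo Hf-trimmed glycans). Syringe held uncapped synthetic test peptide at 10–20× the cell concentration. Both were degassed at 20 °C for 15 min. 2 μl preinjection, then 39 × 7 μl injections at 0.5 μl/s, 307 rpm, 360 s spacing. Averaged heats from a separate peptide-into-buffer run were subtracted; one-site binding fit.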
On the technique in general: Isothermal titration calorimetry measures the heat released or taken up as one component is titrated into another.

For experiment [2], the target named is GBD (gelatin-binding domain of fibronectin) (Homo sapiens, UniProt P02751). The experiment in a line: ITC, binding to GBD. The essentials:
as §1

For experiment [3], the target named is recombinant fibronectin 100-kDa N-terminal fragment (human). The experiment in a line: ITC.
The target of experiment [4] is gelatin-binding domain (GBD) of fibronectin, proteolytic fragment (human). The experiment in a line: ITC.
Where [5] appears, read: ITC, 10 mM NaH2PO4/K2HPO4, pH 7.4, 25 °C, FnZ peptide 0.11 mM, Fn domain 0.01 mM.

Where no end group is shown, it is not given here.

Chain of GBD (gelatin-binding domain of fibronectin) (P02751 308-608 limits assumed): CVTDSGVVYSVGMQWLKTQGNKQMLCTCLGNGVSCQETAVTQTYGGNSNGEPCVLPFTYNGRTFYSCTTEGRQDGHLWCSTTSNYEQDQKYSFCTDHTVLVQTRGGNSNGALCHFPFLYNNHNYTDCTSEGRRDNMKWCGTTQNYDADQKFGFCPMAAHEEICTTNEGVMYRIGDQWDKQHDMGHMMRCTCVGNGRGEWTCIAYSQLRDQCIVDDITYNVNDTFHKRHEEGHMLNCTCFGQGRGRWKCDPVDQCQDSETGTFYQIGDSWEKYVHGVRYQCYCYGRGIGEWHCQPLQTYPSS
Chain of ^8F1^9F1 (module pair of fibronectin, Fn precursor residues 516–608) (P02751 516-608): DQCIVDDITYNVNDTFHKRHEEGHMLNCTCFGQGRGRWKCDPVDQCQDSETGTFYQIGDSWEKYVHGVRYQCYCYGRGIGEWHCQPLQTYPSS

For RNPHLMGIGGGLAGESGETTPK [FnZ peptide], the results for the ΔH in experiment [1] and in experiment [2] (setting [5]) were -125 kJ/mol and -74.1 kJ/mol, respectively. Besides, the values for the ΔS in experiment [1] and in experiment [2] (setting [5]) were −77.2 cal/mol K^−1 and −30.8 cal/mol K^−1, respectively. In experiment [2], this molecule yielded a Kd of 0.54 ± 0.04 µM.

B1: FnZ(370-428), recombinant fragment of the fibronectin-binding protein FnZ from S. zooepidemicus (domain or fragment)
chain: GPLGSRNPHLMGIGGGLAGESGETTPKPGQTGGQGPVIETTEDTQKGMSGQSGGTIESENTKKP
In the case of B1, in experiment [3], the Kd was 0.0008 µM, the dH is -228 kJ/mol and the stoichiometry N was 1.06.

Turning to H-RNPHLMGIGGGLAGESGETTPK-OH [FnZ synthetic peptide, residues 370-391], in experiment [4], the Kd turned out to be 0.54 µM and the dH is -74.1 kJ/mol.

A word on the Kd: it is the equilibrium constant for the complex coming apart. Broadly, the stoichiometry N is the number of molecules, sites or subunits per partner or assembly.
